Source: PubChem BioAssay
An excerpt weighted towards active compounds, which were near 0.79% of everything screened.
mIAP block: blocks mouse intestinal alkaline phosphatase; inhibition, % at 10 µM; purified mouse IAP, CDP-Star luminescence, 30 min; 330,000 tested, 0.2% active; AID 2806;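 active = inhibition of at least 40% at 10 µM in the primary screen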;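 note: plate controls were DMSO with enzyme for no effect and no enzyme wells for full effect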
bIAP inh: intestinal alkaline phosphatase (bovine) inhibition; inhibition, % at 20 µM; purified bovine IAP, CDP-star luminescence, 30 min; 190,000 tested, under 10 active;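 active = over 50% inhibition of intestinal alkaline phosphatase at 20 µM in the single-dose screen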
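test system = bovine IAP enzyme | medium = DEA buffer 100 mM, pH 9.8, with MgCl2 1.0 mM, ZnCl2 0.02 mM | detection = luminescence | dosing = single compound dose of 20 µM, 2% DMSO final | incubation = 30 min reaction at room temperature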
bIAP activator: increases bovine intestinal alkaline phosphatase activity. purified bovine IAP, CDP-star luminescence, 30 min; hits give high values; fold of DMSO-control signal, blank-subtracted. activation factor at 20 µM. 200,000 tested, 0.17% active. AID 1016;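 active = activation factor of 2 or more at 20 µM, a signal rise over negative controls twice the positive control's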
mIAP activ: increases mouse intestinal alkaline phosphatase activity. muIAP, CDP-Star luminescence, 30 min; hits give high values; 1 = vehicle-only enzyme signal, 0 = enzyme-free wells. activation factor at 10 µM. 330,000 tested, 0.24% active;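 active = activation factor of at least 2 at 20 µM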
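Assay system: mouse IAP enzyme; Reagent: CDP-Star chemiluminescent phosphatase substrate; Compound: DMSO-dissolved test compounds; Incubation: 30 min, room temperature; Technique: luminescence from enzymatic CDP-Star hydrolysis; Controls: DMSO-only wells and no-enzyme negative control.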
hIAP inh: blocks human intestinal alkaline phosphatase; inhibition, % at 10 µM; purified IAP, CDP-Star luminescence, 30 min; P09923; AID 2544; 330,000 tested, 0.12% active;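 active = inhibition reaching a set limit with compound at 10 µM in the primary screen, cut at about 35% in these data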;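 note: plate controls were DMSO wells with enzyme for no effect and no-enzyme buffer wells for full effect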
Target sequence (P09923 whole entry, looked up): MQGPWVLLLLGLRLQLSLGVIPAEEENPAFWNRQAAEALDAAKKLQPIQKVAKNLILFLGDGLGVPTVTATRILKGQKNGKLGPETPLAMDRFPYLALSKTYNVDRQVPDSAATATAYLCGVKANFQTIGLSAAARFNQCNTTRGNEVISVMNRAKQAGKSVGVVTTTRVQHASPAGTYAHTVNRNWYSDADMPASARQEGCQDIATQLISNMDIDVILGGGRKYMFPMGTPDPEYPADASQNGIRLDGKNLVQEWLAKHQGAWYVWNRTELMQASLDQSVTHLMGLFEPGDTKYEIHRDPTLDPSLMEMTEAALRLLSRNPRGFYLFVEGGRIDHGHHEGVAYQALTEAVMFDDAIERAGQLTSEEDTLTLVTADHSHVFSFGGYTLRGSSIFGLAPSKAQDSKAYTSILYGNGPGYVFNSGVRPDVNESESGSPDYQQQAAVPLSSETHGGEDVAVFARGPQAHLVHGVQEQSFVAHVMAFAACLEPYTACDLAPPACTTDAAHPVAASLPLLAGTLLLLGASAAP
hIAP act: increases human intestinal alkaline phosphatase activity. activation factor at 10 µM. 330,000 tested, 0.16% active. purified human IAP, CDP-Star luminescence, 30 min; hits give high values; 1 = vehicle-only enzyme, 0 = enzyme-free background. P09923;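 active = activation factor of the enzyme at least 2-fold when tested at 20 µM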
Active calls of the source: *; i = inactive; x = not tested or not shown.

SMILES	mIAP block	bIAP inh	bIAP activator	mIAP activ	hIAP inh	hIAP act
CCC(CO)Oc1cc(NCc2ccc(C(C)(C)C)cc2)c2ncn(C(C)C)c2c1 (configuration not stated)	12	x	x	0.88	-7	1.1
O=C(Nc1cccc(-c2cccc(Cl)c2)c1)C1CCN(Cc2ccccn2)CC1	-98	x	x	2	-50	1.5
CCC(=O)NNc1ncnc2c1cnn2-c1cccc(C)c1	8	-31	1.3	0.93	-56	1.6
Cc1noc(C)c1C(=O)Nc1ccc(S(=O)(=O)N2CCC(C)CC2)cc1	51*	x	x	0.49	-12	1.1
O=C(Nc1nc(-c2ccccc2)cs1)NC1CCCCC1	-157	17	0.8	2.6*	-5	1
CCN(CC)S(=O)(=O)c1cc(C(=O)Nc2cc(C)on2)c(Cl)cc1Cl	4	x	x	0.96	-21	1.2
Cc1ccc(S(=O)(=O)N2CCN(CC(=O)NC3CCCc4ccccc43)CC2)c(C)c1 (configuration not stated)	-27	i	56*	1.3	-3	1
COc1ccccc1N1CCN(C(=O)C2=CC=CN3CCS(=O)(=O)N=C23)CC1	5	x	x	0.95	-7	1.1
CCN(CC(=O)Nc1ccccc1C(F)(F)F)C(=O)c1ccc(=O)n(Cc2ccccc2)n1	5	x	x	0.95	-18	1.2
CCCCNC(=S)Nc1ccc(Oc2ccccc2)cc1	-135	23	0.8	2.3*	-10	1.1
S=C(NCc1ccccc1)NCc1cccc(CNC(=S)NCc2ccccc2)c1	-140	6	0.9	2.4*	6	0.94
Oc1ccc(-c2nc(-c3ccc(O)c(O)c3)cs2)cc1	32	16	0.8	0.68	38*	0.62
CCCCc1nnc(NC(=O)Cc2ccc(S(=O)(=O)N3CCOCC3)s2)s1	-6	x	x	1.1	0	1
NC(=NCc1ccco1)NC(=O)c1ccc(Cl)cc1	-3	x	x	1	9	0.91
CN1CCS/C1=C/C=C1\SC(=S)N(CC(=O)O)C1=O	30	x	0.4	0.7	27	0.73
COc1ccc(C(CCc2ccc(C)o2)NC(=O)Nc2ccc(OC)cc2OC)cc1 (configuration not stated)	-104	-12	1.1	2*	17	0.83
Cc1ccc(S(=O)(=O)N(CC(=O)Nc2cccc(N(C)S(C)(=O)=O)c2)c2ccc(Cl)c(Cl)c2)cc1	-158	-36	1.4	2.6*	-14	1.1
NC(=S)N/N=C/c1ccccc1O	3	x	x	0.97	-65	1.6
COc1ccc(Cl)cc1NC(=O)C(C)OC(=O)C1=NNC(=O)CC1 (configuration not stated)	-6	x	x	1.1	7	0.93
COc1ccccc1NS(=O)(=O)NC(=O)c1c(C)[nH]c2ccccc12	3	x	x	0.97	-5	1.1
O=C(Nc1cccnc1)Nc1cc(Cl)cc(Cl)c1	-146	-6	1.1	2.5*	-2	1
N#Cc1ccc(NC(=O)Nc2ccc(Cl)cc2)cc1	-118	14	0.9	2.2*	5	0.95
CCCCCCc1ccc(N2C[C@H](CCCCC)[C@@H](CC(=O)NCc3ccc(OC)cc3)C2=O)cc1	-126	x	x	2.3*	5	0.95
COCCNC(=O)/C=C/c1c(Cl)cccc1Cl	5	7	0.9	0.95	35*	0.65
Cc1ccc(C(=O)N2CCCC(N3CCN(c4cccc(C(F)(F)F)c4)CC3)C2)s1 (configuration not stated)	2	x	x	0.98	-16	1.2
SMILES	mIAP block	bIAP inh	bIAP activator	mIAP activ	hIAP inh	hIAP act
Cc1ccc(OCC(=O)NNC(=O)c2cc(C)[nH]n2)cc1	15	-2	1	0.85	10	0.9
COc1ccc(NC(=O)N(C)C[C@H]2Oc3ccc(NC(=O)Nc4ccc(C(F)(F)F)cc4)cc3C(=O)N([C@H](C)CO)C[C@@H]2C)cc1	-110	x	x	2.1*	13	0.87
COc1ccc(Cl)cc1-c1n[nH]c(=S)n1Cc1ccccc1	42*	x	x	0.58	-6	1.1
COc1ccc(CNC(=O)C2CCC(CNS(=O)(=O)c3ccccc3)CC2)cc1 (configuration not stated)	-4	x	x	1	-15	1.1
CC(C)[C@H](NC(=O)[C@@H]1Cc2c([nH]c3ccccc23)C2c3ccccc3C(=O)N21)C(=O)NCC1CCCO1 (some centres not stated)	2	x	x	0.98	12	0.89
CC(C)(C)c1ccc(OCC(=O)Nc2ccc(-c3nc4cccnc4o3)cc2)cc1	11	-95	2*	0.89	13	0.87
O=C(Nc1ccccc1)Nc1cccc(C(F)(F)F)c1	-187	1	1	2.9*	-15	1.2
Cc1nn(-c2ccccc2)c(C)c1/C=C/C(=O)OCC(=O)Nc1ncc(Cl)cc1Cl	-11	i	11*	1.1	5	0.95
CC(C)n1ncc2c(C(=O)Nc3cccc(C#N)c3)cc(C3CC3)nc21	4	x	x	0.96	13	0.87
Cc1cc(C)cc(NC(=S)NC2CC3CCCC(C2)N3C2CC2)c1 (configuration not stated)	-131	-44	1.4	2.3*	-25	1.2
O=C1CCCCN1CC(=O)N1CCCC(Nc2ccc(F)cc2)C1 (configuration not stated)	44*	x	x	0.56	-42	1.4
CCOC(=O)c1c(C)[nH]c(C)c1S(=O)(=O)N(C)CC(=O)Nc1ccccc1	0	x	x	1	0	1
COc1ccc(C(C)NC(=S)NCc2ccc(F)cc2)cc1OC (configuration not stated)	-13	x	x	1.1	0	1
CN(CC(=O)Nc1ccc(N2CCOCC2)cc1)C(=O)c1ccc(CS(C)(=O)=O)cc1	10	x	x	0.9	-1	1
c1ccc(-c2nccc(-c3ccco3)n2)nc1	0	0	1	1	-13	1.1
Nn1c(-c2ccccc2Cl)nnc1-c1ccccc1Cl	-1	-157	2.6*	1	5	0.95
COc1ccc(NC(=O)Nc2ccc3c(c2)C(=O)N([C@H](C)CO)C[C@H](C)[C@@H](CN(C)S(=O)(=O)c2ccccc2)O3)cc1	-231	x	x	3.3*	8	0.92
CC[C@H](C)Cc1cn([C@@H](CCCCNC(=O)OC(C)(C)C)C(=O)NCCCCCCCCCCC(=O)N2CCN(C(=O)OC(C)(C)C)CC2)nn1	-119	x	x	2.2*	3	0.97
Cc1ccc(C)c(S(=O)(=O)N2CCN(C(=O)Cc3ccc(S(=O)(=O)N4CCOCC4)s3)CC2)c1	-2	x	x	1	6	0.94
Cc1cc(N(C)C)ccc1N=Nc1ccc2ncccc2c1	18	x	x	0.82	40*	0.6
C=CCn1c(SCc2ccccc2Cl)nnc1-c1sc2nc(C)cc(C)c2c1N	-13	x	x	1.1	-7	1.1
CN(C)S(=O)(=O)c1cccc(-c2nn(-c3ccccc3)cc2/C=C2\SC(=S)NC2=O)c1	x	-108	2.1*	x	x	x
COC(=O)Nc1ccc(S(=O)(=O)Nc2ccc(O)cc2)cc1	12	-142	2.4*	0.88	-5	1.1
CC(NC(=O)NC1CCCCC1)C(c1cccs1)N1CCN(c2ccccc2)CC1 (configuration not stated)	-100	-32	1.3	2*	22	0.79
NS(=O)(=O)c1ccc(N2N=C(c3ccccc3)CC2c2ccccc2Br)cc1 (configuration not stated)	-76	x	x	1.8	x	x
